Source: ChEMBL document CHEMBL1641602, “Quinolones as HCV NS5B polymerase inhibitors” (Bioorg Med Chem Lett, 2011)

What was measured:
Hepatitis C virus [1] = experiment: Antiviral activity against HCV 1b infected in human HuH7 cells assessed as total viral RNA level after 48 hrs by RT-qPCR analysis; type: functional, organism-based, Hepacivirus hominis, genotype 1b, Huh-7
In short: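 Huh7/Clone A genotype 1b replicon cells, seeded at 40,000 per well in growth medium without G418, incubated overnight at 37 °C, 5% CO2. Compounds serially diluted in DMSO (final 0.5%), seven concentrations in triplicate, 48 h at 37 °C. Total RNA extracted and replicon RNA quantified by TaqMan RT-qPCR, normalized to untreated cells (100%).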

[2] = Inhibition of Hepatitis C virus 1b BK NS5B Cdelta21 polymerase by scintillation proximity assay; design: species or system Hepatitis C virus (isolate BK)
[3] = Cytotoxicity against human HuH7 cells; type: cell-based, Huh-7
Hepatitis C virus [4] = experiment: Antiviral activity against HCV 1a infected in human HuH7 cells assessed as total viral RNA level after 48 hrs by RT-qPCR analysis; type: functional, organism-based, Hepacivirus hominis; settings: subtype 1a, Huh-7, 48 h
[5] = system: RNA-directed RNA polymerase (Hepacivirus hominis), O39930 [M423F]; experiment: Inhibition of HCV 1b BK NS5B polymerase NNI-2 allosteric site M423F mutant by scintillation proximity assay relative to wild-type; settings: Hepatitis C virus (isolate BK)
In short: (§1)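 SPA polymerase assay at 22 °C: 50 nM genotype 1b BK NS5B (C-terminal 21-residue deletion), mutant and wild-type, preincubated with inhibitor in pH 7.5 Tris buffer with MgCl2, DTT, KCl, BSA and 5% DMSO. Started with [3H]UTP, 1 µM UTP, biotinylated oligo(rU12) and poly(rA); stopped at 120 min with streptavidin SPA beads, then CsCl, then counted. Fold-change in inhibition over wild-type.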

[6] = system: RNA-directed RNA polymerase (Hepacivirus hominis), O39930 [P495L]; experiment: Inhibition of HCV 1b BK NS5B polymerase NNI-1 allosteric site P495L mutant by scintillation proximity assay relative to wild-type; settings: Hepatitis C virus (isolate BK); in short: as §1
[7] = Hepatitis C virus, genotype 1b, Huh-7, 48 h, read-out: EC50

Sequence of RNA-directed RNA polymerase (Hepacivirus hominis), O39930 [P495L] (O39930 entry or part of it P495L): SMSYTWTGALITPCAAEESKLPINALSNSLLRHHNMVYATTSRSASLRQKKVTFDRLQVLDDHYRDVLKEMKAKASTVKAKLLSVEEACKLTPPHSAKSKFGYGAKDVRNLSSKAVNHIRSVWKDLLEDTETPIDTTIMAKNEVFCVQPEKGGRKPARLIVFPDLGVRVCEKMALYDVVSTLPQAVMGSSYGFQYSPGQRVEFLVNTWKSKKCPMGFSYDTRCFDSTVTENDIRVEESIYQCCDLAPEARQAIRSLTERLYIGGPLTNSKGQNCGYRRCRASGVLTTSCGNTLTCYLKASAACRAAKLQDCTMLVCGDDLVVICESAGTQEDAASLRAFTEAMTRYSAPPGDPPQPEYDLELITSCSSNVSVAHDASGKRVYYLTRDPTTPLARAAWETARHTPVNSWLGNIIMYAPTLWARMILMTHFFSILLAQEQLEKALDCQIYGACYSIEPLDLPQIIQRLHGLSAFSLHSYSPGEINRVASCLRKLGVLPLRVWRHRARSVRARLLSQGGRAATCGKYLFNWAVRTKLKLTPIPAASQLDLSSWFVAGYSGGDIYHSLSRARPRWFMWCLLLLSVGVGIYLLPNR
Sequence of RNA-directed RNA polymerase (Hepacivirus hominis), O39930 [M423F] (O39930 entry or part of it M423F): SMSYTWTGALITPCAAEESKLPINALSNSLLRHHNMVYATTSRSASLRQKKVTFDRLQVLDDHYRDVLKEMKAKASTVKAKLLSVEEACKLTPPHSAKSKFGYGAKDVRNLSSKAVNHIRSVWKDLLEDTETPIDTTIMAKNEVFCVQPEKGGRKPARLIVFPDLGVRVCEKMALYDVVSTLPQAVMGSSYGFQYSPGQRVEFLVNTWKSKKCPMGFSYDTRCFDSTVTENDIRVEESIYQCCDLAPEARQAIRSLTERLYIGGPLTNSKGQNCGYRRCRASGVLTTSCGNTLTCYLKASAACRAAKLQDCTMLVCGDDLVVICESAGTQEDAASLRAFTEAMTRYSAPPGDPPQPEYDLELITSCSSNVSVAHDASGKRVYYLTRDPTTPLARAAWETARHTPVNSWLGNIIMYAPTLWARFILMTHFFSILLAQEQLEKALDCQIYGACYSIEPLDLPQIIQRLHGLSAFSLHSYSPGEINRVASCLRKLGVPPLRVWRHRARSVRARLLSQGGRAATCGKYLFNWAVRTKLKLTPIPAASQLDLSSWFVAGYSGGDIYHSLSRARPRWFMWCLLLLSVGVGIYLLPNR

SMILES	EC50 (Hepatitis C virus [1]; huh-7)	IC50 [2]	EC50 (Hepatitis C virus [1]; [7])	EC50 (Hepatitis C virus [4])	GI50 ([3]; huh-7)	GI50 ([3]; HuH7 cells, read-out: GI50)	fold change (FC) [5]	fold change (FC) [6]
CN1CCN(c2cc3c(cc2F)c(=O)c(NC(=O)NCc2ccccc2)cn3Cc2ccccc2)CC1	Not Active	26 µM	–	–	Not Active	–	–	–
COc1cc2c(=O)c(C(=O)c3ccc(C)cc3)cn(Cc3ccc(S(N)(=O)=O)cc3)c2cc1OC	–	0.85 µM	> 50 µM	–	–	> 25 µM	–	–
COc1cc2c(=O)c(C(=O)c3ccc(C)cc3)cn(CCCc3ccccc3)c2cc1OC	Not Active	2.2 µM	–	–	Not Active	–	–	–
COc1cc2c(=O)c(C(=O)OCc3ccccc3C)cn(Cc3ccc(C(F)(F)F)cc3F)c2cc1OC	–	0.015 µM	0.71 µM	–	–	31 µM	–	–
COc1cc2c(=O)c(S(=O)(=O)CCc3ccc(Cl)cc3)cn(Cc3ccccc3)c2cc1OC	Not Active	> 150 µM	–	–	Not Active	–	–	–
COc1cc2c(=O)c(COCc3ccc(Cl)cc3)cn(Cc3ccccc3)c2cc1OC	Not Active	100 µM	–	–	Not Active	–	–	–
O=C(OCc1ccc(Cl)cc1)c1cn(Cc2ccc(Cl)cc2)c2cc(N3CCNCC3)c(F)cc2c1=O	–	0.01 µM	0.12 µM	0.41 µM	–	1.1 µM	–	–
COc1cc2c(=O)c(C(=O)c3ccc(C)cc3)cn(Cc3ccc(C(C)C)cc3)c2cc1OC	–	1.15 µM	11.7 µM	–	–	15.5 µM	> 200	1
COc1cc2c(=O)c(C(=O)OCc3ccc(C)cc3)cn(Cc3ccc(C(F)(F)F)cc3F)c2cc1OC	–	0.008 µM	0.23 µM	–	–	20 µM	–	–
COc1cc2c(=O)c(C(=O)c3ccc(C)cc3)cn(Cc3ccc(S(C)(=O)=O)cc3)c2cc1OC	–	0.5 µM	25.3 µM	–	–	> 50 µM	–	–
O=C(NCc1ccc(Cl)cc1)c1cn(Cc2ccc(Cl)cc2)c2cc(N3CCOCC3)c(F)cc2c1=O	Not Active	16 µM	–	–	Not Active	–	–	–
CN1CCN(c2cc3c(cc2F)c(=O)c(NC(=O)Cc2ccc(Cl)cc2)cn3Cc2ccccc2)CC1	Not Active	2 µM	–	–	Not Active	–	–	–
COc1cc2c(=O)c(C(=O)c3ccc(C)cc3)cn(Cc3ccc(C(C)(C)C)cc3)c2cc1OC	–	0.68 µM	9.5 µM	–	–	> 25 µM	–	–

Further lines, with some results ahead:

EC50 (Hepatitis C virus [1]; huh-7)	IC50 [2]	EC50 (Hepatitis C virus [1]; [7])	EC50 (Hepatitis C virus [4])	SMILES	GI50 ([3]; huh-7)	GI50 ([3]; HuH7 cells, read-out: GI50)	fold change (FC) [5]	fold change (FC) [6]
Not Active	330 µM	–	–	CN(Cc1ccc(Cl)cc1)C(=O)c1cn(Cc2ccc(Cl)cc2)c2cc(N3CCOCC3)c(F)cc2c1=O	Not Active	–	–	–
–	0.02 µM	1.2 µM	–	COc1cc2c(=O)c(C(=O)OCc3ccc(Cl)cc3)cn(Cc3ccc(Cl)cc3)c2cc1OC	–	28.3 µM	–	–
–	16 µM	> 15 µM	–	CCOC(=O)c1cn(Cc2ccc(Cl)cc2)c2cc(OC)c(OC)cc2c1=O	–	> 15 µM	–	–
–	0.41 µM	> 12 µM	–	COc1cc2c(=O)c(C(=O)c3ccc(C)cc3)cn(Cc3ccc(C(F)(F)F)cc3F)c2cc1OC	–	> 25 µM	–	–
Not Active	110 µM	–	–	COc1cc2c(=O)c(C(=O)c3ccc(C)cc3)cn(CCc3ccccc3)c2cc1OC	Not Active	–	–	–
Not Active	4.6 µM	–	–	CN1CCN(c2cc3c(cc2F)c(=O)c(NC(=O)Cc2ccccc2)cn3Cc2ccc(Cl)cc2)CC1	Not Active	–	–	–
–	0.02 µM	1.7 µM	–	O=C(OCc1ccc(Cl)cc1)c1cn(Cc2ccc(Cl)cc2)c2cc(N3CCOCC3)c(F)cc2c1=O	–	> 12 µM	–	–
–	1.1 µM	11.7 µM	–	COc1cc2c(=O)c(C(=O)c3ccc(C)cc3)cn(Cc3ccc(Cl)cc3)c2cc1OC	–	15.5 µM	–	–
Not Active	120 µM	–	–	COc1cc2c(=O)c(C(=O)c3ccc(C)cc3)cn(CC3CC3)c2cc1OC	Not Active	–	–	–
–	9 µM	38 µM	–	COc1cc2c(=O)c(C(=O)c3ccc(C)cc3)cn(CC3CCCCC3)c2cc1OC	–	22 µM	–	–
Not Active	> 150 µM	–	–	CN1CCN(c2cc3c(cc2F)c(=O)c(NC(=O)NCc2ccc(Cl)cc2)cn3Cc2ccc(Cl)cc2)CC1	Not Active	–	–	–
Not Active	170 µM	–	–	COc1cc2c(=O)c(C(=O)c3ccc(C)cc3)cn(Cc3ccccc3)c2cc1OC	Not Active	–	–	–
Not Active	140 µM	–	–	COc1cc2c(=O)c(C(=O)c3ccc(C)cc3)cn(Cc3ccc(N)cc3)c2cc1OC	Not Active	–	–	–
Not Active	1.1 µM	–	–	COc1cc2c(=O)c(C(=O)c3ccc(C)cc3)cn(Cc3ccc(Cl)c(Cl)c3)c2cc1OC	Not Active	–	–	–
–	0.06 µM	1.2 µM	–	COc1cc2c(=O)c(C(=O)OCc3cccc(C)c3)cn(Cc3ccc(C(F)(F)F)cc3F)c2cc1OC	–	7.3 µM	–	–
